This is a sample that favours compounds with a hit; in the whole collection about 1.9% have one here.
Calb FLC: C. albicans growth inhibition with fluconazole, primary screen, CaCi-2 strain, Alamar Blue fluorescence | C. albicans CaCi-2 (fluconazole-resistant clinical isolate) + fluconazole, 48 h | growth inhibition, % (no concentration beside the values) | actives 0.57% (n = 300,000) | AID 1979, 2009;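 active = growth inhibition above about 58% in most replicates, limit read from the data, passing the limit was not always enough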;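 also: all wells also contain fluconazole at 8 µg/ml as a sub-toxic cotreatment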
FXN GAA850 act: FXN promoter activators, primary screen, cell-based, luciferase luminescence, HEK293 lucGAA850; actives 0.56% (n = 360,000); activation, % at 6 µM; HEK293 lucGAA850 FXN promoter luciferase reporter, 24 h; percent of 10 µM SAHA response;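 active = activation above the average of all compounds screened plus 3 SD, cutoff fixed separately per campaign, cut at about 7.5% in these data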
HIF act: HIF pathway transcriptional activators, primary screen, cell-based, U2OS HRE-luciferase, luminescence; actives 0.32% (n = 300,000); activation, % at 7.5 µM (by protocol); U2OS HRE-luciferase reporter; normalized: DMSO 0%, desferrioxamine 100%; AID 1910, 2009;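 active = mean activation of at least 10% of the iron chelator positive control signal, with at least half of replicates also reaching 10%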
proCasp7 act: procaspase-7 activators, primary screen, counter-screen for procaspase-3 activator project, biochemical, absorbance, HTS, human; Caspase-7 (Homo sapiens), P55210; recombinant procaspase-7, Ac-DEVD-pNA absorbance 405 nm; D23A/D198A/D206A triple mutant, cannot self-cleave; scale: DMSO 0, 5 µM enzyme 100; activation, % at 8.5 µM; actives 0.093% (n = 330,000); AID 463210, 2010;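 active = percent activation above the screen-wide mean plus 3 SD, cut at about 25% in these data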
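Replicates: singlicate. Assay system: Procaspase-7 triple mutant (PC-7 D3A). Signal: 405 nm absorbance of p-nitroaniline. Times: 1 h preincubation, 2 h reaction. Buffer or medium: Zinc-free HEPES pH 7.4 with 300 mM NaCl, 0.01% Triton X-100. Also added: DEVD-pNA substrate. Benchmarks: DMSO wells as 0%, DMSO with 5 µM added PC-7 as 100%.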
Neddylation inh: inhibitors of cullin neddylation, primary screen, biochemical, TR-FRET, uHTS, NAE and Ubc12; actives 0.58% (n = 360,000); NEDD8-conjugating enzyme Ubc12 (Homo sapiens) + NEDD8-activating enzyme E1 regulatory …; AID 651699, 2012; inhibition, % at 25 µM; in the data active = inhibition above about 36%
Target sequence (P61081 whole entry, looked up): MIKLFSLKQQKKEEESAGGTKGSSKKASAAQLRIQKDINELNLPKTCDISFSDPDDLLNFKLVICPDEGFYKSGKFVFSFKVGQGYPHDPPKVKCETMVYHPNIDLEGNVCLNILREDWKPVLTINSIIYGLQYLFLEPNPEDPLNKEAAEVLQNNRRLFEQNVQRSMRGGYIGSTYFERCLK
Target sequence (Q13564 whole entry, looked up): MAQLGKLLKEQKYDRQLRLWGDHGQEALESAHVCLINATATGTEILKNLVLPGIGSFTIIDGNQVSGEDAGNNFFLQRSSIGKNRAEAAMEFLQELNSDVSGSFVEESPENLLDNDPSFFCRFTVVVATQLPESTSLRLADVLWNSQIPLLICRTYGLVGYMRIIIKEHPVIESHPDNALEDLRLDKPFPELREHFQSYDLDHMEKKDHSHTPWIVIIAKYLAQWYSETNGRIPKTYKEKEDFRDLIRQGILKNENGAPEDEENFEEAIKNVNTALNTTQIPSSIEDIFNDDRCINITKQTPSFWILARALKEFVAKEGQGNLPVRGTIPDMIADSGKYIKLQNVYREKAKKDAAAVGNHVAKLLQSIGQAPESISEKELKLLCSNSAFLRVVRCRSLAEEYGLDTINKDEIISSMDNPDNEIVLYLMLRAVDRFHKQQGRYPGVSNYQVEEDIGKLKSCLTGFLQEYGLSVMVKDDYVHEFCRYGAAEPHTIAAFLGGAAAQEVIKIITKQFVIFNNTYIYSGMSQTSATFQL
procasp3 activ: activators of human procaspase-3 D3A mutant, primary screen, biochemical, absorbance, PC-3 D3A mutant, single concentration | actives 0.11% (n = 330,000) | Caspase-3 (Homo sapiens), P42574 | activation, % at 8.5 µM | AID 463141, 2010 | recombinant procaspase-3 D3A, Ac-DEVD-pNA absorbance 405 nm;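 active = activation above the mean of all tested compounds plus 3 SD, cut at about 21% in these data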
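Assay system – Procaspase-3 D3A mutant, all three cleavage aspartates alanine · Controls – DMSO-only low control, 5 µM PC-3 D3A high control · Schedule – 1 h compound preincubation, 2 h substrate hydrolysis at 25 °C · Signal – 405 nm absorbance of p-nitroaniline, reads at 0 and 120 min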
GAA30 FXN cntr: GAA30 FXN promoter activators, confirmation, counter-screen for GAA850 frataxin promoter activator project, cell-based, luminescence, HEK293, lucGAA30, triplicate. HEK293 lucGAA30 FXN promoter luciferase, 24 h; DMSO = 0%, 5 µM ipriflavone = 100%. actives 66% (n = 1,900). shares compounds with FXN GAA850 act. activation, % at 6 µM;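 active = mean activation above the mean of solvent-only control wells plus 3 SD, cut at about 22% in these data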;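 also: counterscreen of GAA850 promoter hits where activity marks nonselective or luminescence artifacts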
FXN GAA850 conf: FXN GAA850 promoter activators in reporter cells, confirmation, cell-based, luminescence, HEK293 lucGAA850, triplicate | shares compounds with FXN GAA850 act | HEK293 lucGAA850 FXN promoter luciferase reporter, 24 h; 100% = activation by SAHA | activation, % at 6 µM | actives 86% (n = 1,900);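 active = mean activation above a set limit taken from the primary screen, cut at about 8% in these data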
Of the large screens only hits and unclear results are named; the others gave an inactive call (follow-up assays come after a bar, where shown).

O=C(c1ccco1)N1CCN(Cc2csc(-c3ccccc3Cl)n2)CC1	none
Cc1ccc(/C=N/NC(=O)C(C)Oc2ccccc2[N+](=O)[O-])s1 (stereo not drawn)	FXN GAA850 act 11 | GAA30 FXN cntr 26 | FXN GAA850 conf inactive
S=C(Nc1ccc2nsnc2c1)N1CCCC1	FXN GAA850 act 8.3 | GAA30 FXN cntr 29 | FXN GAA850 conf 12
O=C(NC(=S)NNC(=O)c1cnccn1)c1ccc(F)cc1	Calb FLC inconclusive
CCN1CCCC1CNC(=O)c1ccc2c(c1)NC(=O)/C(=C\c1ccc(OC)c(OC)c1)S2 (stereo not drawn)	FXN GAA850 act 7.7 | GAA30 FXN cntr inactive | FXN GAA850 conf inactive
O=C(N/N=C/c1ccc(OC2CSC2)cc1)c1ccccc1	FXN GAA850 act 8.1 | GAA30 FXN cntr 84 | FXN GAA850 conf 47
O=C1c2ccccc2C(=O)N1Nc1ccccc1	none
CNc1ncnc2c1ncn2[C@H]1CN(Cc2cccc3ccccc23)C[C@@H](CO)O1	none (no result: Calb FLC, HIF act, proCasp7 act, procasp3 activ)
Cc1cccc2sc(NNC(=O)c3ccc(S(=O)(=O)N4CCCC(C)C4)cc3)nc12 (stereo not drawn)	none
CCOC(=O)N1CCN(C(C(=O)NC2CCCC2)c2cccc(OC)c2OC)CC1 (stereo not drawn)	none (no result: Calb FLC, FXN GAA850 act, HIF act, proCasp7 act, procasp3 activ)
c1ccc(Nc2ccccc2)cc1	none
O=C1CNC(=O)c2cc(Cl)ccc2N1	none (no result: Calb FLC, HIF act, proCasp7 act, procasp3 activ)
O=C(ONC(=O)C1C2C=CC(C2)C1C(=O)NOC(=O)c1ccccc1)c1ccccc1 (stereo not drawn)	none (no result: Calb FLC, HIF act, proCasp7 act, procasp3 activ)
COc1cc2c(cc1CNC[C@H]1O[C@@H](n3ccc(N)nc3=O)[C@H](O)[C@@H]1O)OCO2	none (no result: Calb FLC, HIF act, proCasp7 act, procasp3 activ)
CC(O)(c1cccnc1)c1nc(-c2cccc(C#N)c2)cs1 (stereo not drawn)	none (no result: Calb FLC, HIF act, proCasp7 act, procasp3 activ)
CN(c1ccccc1)c1nc2ccsc2c(=O)s1	FXN GAA850 act 7.7 | GAA30 FXN cntr 94 | FXN GAA850 conf 36
CCOC(=O)CSc1nc2ccccc2c(=O)[nH]1	none
CCc1nn(C(CC)C(=O)NCc2cccs2)c(=O)c2cc3occc3n12 (stereo not drawn)	none
Cc1c(C(=O)NCc2cccc(Cl)c2)sc(=O)n1Cc1cccc(F)c1	FXN GAA850 act 11.8 (no result: Calb FLC, HIF act, proCasp7 act, procasp3 activ) | GAA30 FXN cntr inactive | FXN GAA850 conf inactive
CCOC(=O)CSc1cccc2cccnc12	none (not shown: Neddylation inh)
O=C1c2ccccc2C(=O)N1CCc1c[nH]c2ccccc12	FXN GAA850 act 9.0 | GAA30 FXN cntr 87.7 | FXN GAA850 conf 37.4
COc1ccc(C)cc1S(=O)(=O)NC(C)C(=O)NC1CC1 (stereo not drawn)	none
CS(=O)(=O)c1ccc(C(=O)OCC(=O)Nc2cccnc2Cl)cc1[N+](=O)[O-]	FXN GAA850 act 8.0 (no result: Calb FLC, HIF act) | GAA30 FXN cntr 31 | FXN GAA850 conf 20
CCOc1cccc(C(=O)NC2CCCCC2)c1	none
COc1ccc(S(=O)(=O)Nc2cccc(S(=O)(=O)N(C)C)c2)cc1[N+](=O)[O-]	none (no result: Calb FLC, HIF act, proCasp7 act, procasp3 activ)
COc1ccc2c(c1OC)C(=O)N(c1cccc(C(F)(F)F)c1)C2	FXN GAA850 act 18.1 | GAA30 FXN cntr 99.2 | FXN GAA850 conf 38.4
Cn1c2ccccc2c2cc(/C=C(\NC(=O)c3ccccc3)C(=O)O)ccc21	none (no result: HIF act)
N#C/C(=N\Nc1ccc(Cl)cc1)C(=N)N1CCCCCC1	FXN GAA850 act 12 | GAA30 FXN cntr 130 | FXN GAA850 conf 49
Nn1cnc2c(ncn2C2OC(CO)C(O)C2O)c1=O (stereo not drawn)	FXN GAA850 act 13.2 (no result: Calb FLC, HIF act, proCasp7 act, procasp3 activ) | GAA30 FXN cntr inactive | FXN GAA850 conf inactive
O=C1OC(C(=O)Nc2ccccc2)Cc2ccccc21 (stereo not drawn)	none (no result: HIF act)
COC(=O)N=Nc1c(O)[nH]c2ccc(Br)cc12	FXN GAA850 act 10 | GAA30 FXN cntr 144 | FXN GAA850 conf 32
CCOc1ccc(S(=O)(=O)Nc2ccccc2C(=O)Nc2ccccc2N2CCOCC2)cc1	FXN GAA850 act 8.3 | GAA30 FXN cntr inactive | FXN GAA850 conf 10.9
O=C1[C@H]2[C@@H](C(=O)N1c1cccc3ccccc13)C1(C(=O)c3ccccc3C1=O)N1CCC[C@@H]21	FXN GAA850 act 9.4 | GAA30 FXN cntr 37 | FXN GAA850 conf 16
Cn1cc(C2=C(c3ccc(Cl)cc3Cl)C(=O)NC2=O)c2ccccc21	FXN GAA850 act 12 | GAA30 FXN cntr inactive | FXN GAA850 conf 9.2
O=C(NC(c1ccc(Cl)cc1)c1cnccn1)C1CCN(CCCOc2ccccc2)CC1 (stereo not drawn)	none (no result: Calb FLC, HIF act, proCasp7 act, procasp3 activ)
COC(=O)c1ccc(NC(=S)Nc2ccccn2)cc1	none
O=C(NC(=S)Nc1ccc(N2CCCC2)cc1)c1ccccc1[N+](=O)[O-]	FXN GAA850 act 8.8 | GAA30 FXN cntr 53 | FXN GAA850 conf 13
O=C(COc1ccccc1Cl)NC(=O)NC1CCCC1	FXN GAA850 act 8.0 (no result: Calb FLC, HIF act) | GAA30 FXN cntr 111.4 | FXN GAA850 conf 29.6
CC(C)(C)n1nc(-c2ccc(Cl)cc2)c2c(N)ncnc21	FXN GAA850 act 11 | GAA30 FXN cntr 64 | FXN GAA850 conf inactive
O=[N+]([O-])c1cc2ncccc2c2ncccc12	none (no result: Calb FLC, HIF act, proCasp7 act, procasp3 activ)
CCc1nn(C(CC)C(=O)NCCc2ccc(OC)cc2OC)c(=O)c2cc3occc3n12 (stereo not drawn)	FXN GAA850 act 10 | GAA30 FXN cntr inactive | FXN GAA850 conf 9.5
CC(=O)Nc1cc(-c2ccc(CO)cc2)cn2c(-c3ccc(F)c(Cl)c3)cnc12	none (no result: Calb FLC, HIF act, proCasp7 act, procasp3 activ)
O=C(NCc1ccc2c(c1)OCO2)c1nc(S(=O)(=O)Cc2ccccc2F)ncc1Cl	FXN GAA850 act 21 | GAA30 FXN cntr 41 | FXN GAA850 conf 65
O=c1[nH]c2cc3c(cc2cc1CN(Cc1cccnc1)C(=S)NCc1ccco1)OCO3	none

From PubChem BioAssay
